Only some compounds are listed: those with a hit (about 0.38% of all), similar ones and a draw of the others.
STK33 kinase inh: human STK33 kinase inhibition | 0.073% of 320,000 active | purified STK33, MBP phosphorylation, ADP-Glo luminescence | AID 2661 | Q9BYT3 | inhibition, % at 10 µM;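 active = inhibition at or above 25%, using the most active replicate where run in duplicate; inactive = inhibition below 25%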
Target sequence (Q9BYT3 whole entry, looked up): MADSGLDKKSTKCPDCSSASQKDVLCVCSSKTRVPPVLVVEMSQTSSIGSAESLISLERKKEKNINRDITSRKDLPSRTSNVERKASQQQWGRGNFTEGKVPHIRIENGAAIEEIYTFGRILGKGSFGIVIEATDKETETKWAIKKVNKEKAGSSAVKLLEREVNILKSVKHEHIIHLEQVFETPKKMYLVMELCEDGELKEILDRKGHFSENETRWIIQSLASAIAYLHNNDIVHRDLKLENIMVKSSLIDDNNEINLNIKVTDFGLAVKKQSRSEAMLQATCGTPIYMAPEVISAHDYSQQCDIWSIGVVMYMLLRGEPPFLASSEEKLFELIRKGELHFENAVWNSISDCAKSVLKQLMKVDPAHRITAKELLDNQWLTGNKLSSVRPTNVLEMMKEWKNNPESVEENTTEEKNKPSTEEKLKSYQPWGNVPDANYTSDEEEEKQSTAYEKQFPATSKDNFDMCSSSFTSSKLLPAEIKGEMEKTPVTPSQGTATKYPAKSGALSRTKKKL
Bfl-1 A1 inh: inhibitors of the anti-apoptotic protein A1, read as caspase activation; MEF A1-2A-BIM cells, Caspase-Glo 3/7 luminescence, 3 h; percent of clofoctol response, vehicle zero; caspase activation, % (test concentration not listed); 0.066% of 330,000 active; AID 2462;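 active = over half of replicate activation scores above 10%, or exactly half above 10 with the replicate mean above 10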
procasp3 activ: procaspase-3 (human) activation. recombinant procaspase-3 D3A, Ac-DEVD-pNA absorbance 405 nm. activation, % at 8.5 µM. 0.11% of 330,000 active. P42574;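 active = activation above the mean of all tested compounds plus 3 SD, cut at about 21% in these data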
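Assay system – Procaspase-3 D3A mutant · Benchmarks – DMSO low control, extra-enzyme high control · Technique – 405 nm absorbance of p-nitroaniline, reads at 0 and 120 min · Doses – 8.5 µM nominal · Measure – % activation between DMSO and enzyme-spiked controls · Also added – Ac-DEVD-pNA chromogenic peptide substrate · Schedule – 1 h compound preincubation, 2 h substrate hydrolysis at 25 °C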
GSK3 alpha inh: human GSK-3 alpha kinase inhibition; P49840; ADP-Glo luminescence, 60 min; inhibition, % at 10 µM; 0.1% of 320,000 active; AID 2650;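 active = more than half of replicates show inhibition above 20%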;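 also: GST-tagged GSK-3 alpha with peptide substrate and 25 µM ATP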
proCasp7 act: counter-screen for procaspase-3 activators: activators of human procaspase-7; recombinant procaspase-7, Ac-DEVD-pNA absorbance 405 nm; D23A/D198A/D206A triple mutant, cannot self-cleave; scale: DMSO 0, 5 µM enzyme 100; activation, % at 8.5 µM; 0.093% of 330,000 active;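 active = percent activation above the screen-wide mean plus 3 SD, cut at about 25% in these data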
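Assay system: Uncleavable procaspase-7 mutant enzyme / Input: 2 µM procaspase-7 mutant as dispensed / Dosing: single nominal 8.5 µM compound dose, 0.8% DMSO final / Timing: 1 h enzyme–compound preincubation and 2 h substrate reaction, both 25 °C / Detection: p-Nitroaniline absorbance at 405 nm, read at 0 and 120 min / Replication: singlicate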
GSK3B inh: inhibitors of human GSK3beta kinase | P49841 | GST-GSK3beta kinase, ADP-Glo luminescence, 60 min; active compounds read low | activity score (negative = inhibition), % at 10 µM | 0.038% of 300,000 active | AID 2097;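 active = more than half of replicate wells score below -50%, meaning over 50% inhibition versus plate controls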
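test system = GST-tagged human GSK3beta kinase, cell-free | reagent = 25 µM ATP with peptide substrate | dosing = one dose of 10 µM per compound | schedule = 60 min reaction, RT | detection = luminescent ADP-Glo measurement of ADP formed | control set = DMSO neutral wells and GW8510 at 20 µM as positive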
Numbers stand for hits; 0 = inactive; ? = inconclusive; - = no result shown.

SMILES | STK33 kinase inh | Bfl-1 A1 inh | procasp3 activ | GSK3 alpha inh | proCasp7 act | GSK3B inh
O=C(CNC(=O)C1CCCCC1)OC(C(=O)c1ccccc1)c1ccccc1 (centres undefined) | 0 | 0 | 0 | 0 | 0 | -
CC(C)c1ccc2[nH]c(O)c(N=NC(=O)c3cccc(S(=O)(=O)Nc4cccc(Cl)c4)c3)c2c1 | 0 | ? | 0 | 0 | 0 | 0
O=C(NCCCO)c1cc2c([nH]c3ccccc32)c(-c2ccccc2)n1 | 29 | 0 | - | 0 | - | 0
CC(=O)OC[C@]12CC[C@H]3[C@@](C)(CC[C@H]4C(C)(C)CCC[C@]34C)[C@@H]1C[C@@H](C1=CC(=O)O[C@@H]1OC(C)=O)O2 | 0 | ? | 0 | 0 | 0 | -
Cn1c2ccccc2c(=O)c2cc(C#Cc3ccccn3)ccc21 | 0 | 0 | 0 | 0 | 0 | 0
COC(=O)c1ccc2c(=O)n(Cc3ccc4c(c3)OCO4)c(=S)[nH]c2c1 | 0 | 6.3 | 0 | 0 | 0 | 0
CN(Cc1nc2c(s1)CCCC2)C(=O)CCc1nnc(-c2ccc3c(c2)OCO3)o1 | 0 | 0 | 0 | 58 | 0 | 0
O=C(Nc1ccc([N+](=O)[O-])cc1)c1nc[nH]c1C(=O)NC1CCCCC1 | 0 | 47 | 0 | 0 | 0 | 0
CCN(CC)Cc1c(C(=O)N/N=C/c2cccnc2)nnn1-c1nonc1N | 0 | 0 | 0 | 53 | 0 | 0
COc1cc(OC)cc(C(=O)O/N=C(\N)c2ccccn2)c1 | 0 | 0 | 0 | 0 | 0 | 0
Clc1ccc(CSc2nnc(-c3ccncc3)o2)cc1 | 0 | 0 | 0 | 0 | 0 | 0
S=C(Nc1ccc(Cl)cc1)Nc1cccc2cnccc12 | 0 | 0 | 0 | 0 | 0 | 0
CN(C)/C=C/C(=O)c1ccc2noc(-c3ccccc3)c2c1 | 45 | 0 | 0 | 0 | 0 | 0
COC(=O)c1cccc(Nc2nc(-c3cccnc3)nc3ccccc23)c1 | 0 | 0 | 0 | 0 | 0 | 0
O=C(NCCCn1ccnc1)/C(=C\c1cccnc1)NC(=O)c1ccccc1F | 0 | 0 | 0 | 0 | 0 | 0
CCn1c2ccc(/C(C)=N\O)cc2c2cc(/C(C)=N\O)ccc21 | 37 | 0 | 0 | 0 | 0 | 0
CCCC1=C(C(=O)OCC)C(c2cccs2)n2ncnc2N1 (centres undefined) | 0 | 0 | 0 | 61 | 0 | 0
O=C(NC1CCCCC1)c1cccc(OCc2ccccc2)c1 | 0 | 0 | 0 | 0 | 0 | 0
NNC(=S)NCc1ccco1 | 0 | 0 | 0 | 0 | 0 | 0
C[C@H]1CN([C@@H](C)CO)C(=O)c2cccc(NC(=O)c3cnccn3)c2O[C@@H]1CN(C)S(=O)(=O)c1ccc(F)cc1 | 0 | 0 | 0 | 55 | 0 | -
CCOc1cccc(-c2c(C(=O)N/N=C(\C)c3cccnc3)nnn2-c2nonc2N)c1 | 0 | 0 | 0 | 52 | 0 | 0
CCSc1nc(N2CCOCC2)c2c(c1C#N)CCCC2 | 31 | 0 | 0 | 0 | 0 | 0
COc1cc2c(cc1OC)CN(C(=O)c1cc(Cl)nc(Cl)c1)CC2 | 0 | 0 | 0 | 0 | 0 | 0
CN(c1ccc(OCC(=O)NC2CCC(O)CC2)cc1)S(=O)(=O)c1ccc(Cl)cc1 (centres undefined) | 0 | 15 | 0 | 0 | 0 | -
COC(=O)c1cccc2c1-c1ccccc1/C2=N/O | 30 | 0 | 0 | 0 | 0 | 0
SMILES | STK33 kinase inh | Bfl-1 A1 inh | procasp3 activ | GSK3 alpha inh | proCasp7 act | GSK3B inh
CC1=NNC(=O)/C1=C\c1cn(-c2ccccc2)nc1-c1ccc(Cl)cc1 | 0 | 41 | 0 | 0 | 0 | 0
CC(=O)N1CCc2c(sc(NC(=O)CN3C(=O)CCC3=O)c2C(N)=O)C1 | 0 | 0 | 0 | 93 | 0 | -79
C/C=C/Cn1c(SCc2ccc(Cl)cc2)nc2c1c(=O)[nH]c(=O)n2C | 29 | 0 | 0 | 0 | 0 | 0
Cc1cccc(C(=O)NNC(=O)c2csc(N3CCOCC3)n2)c1C | 0 | 0 | 0 | 0 | 0 | 0
COC(=O)c1cccc2c1-c1ccccc1/C2=N\NC(N)=O | 0 | 0 | 0 | 0 | 0 | 0
NC(=S)N/N=C/c1ccccc1OCCSc1ccc(Cl)cc1 | - | 0 | 0 | - | 0 | 0
CSc1cccc(NC(=S)N2CCC(N(C)C3CCCCC3C)CC2)c1 (centres undefined) | 0 | 0 | 0 | 0 | 0 | 0
Cc1ccc2nsnc2c1NS(=O)(=O)c1c(C)ccc2nsnc12 | 0 | 0 | 0 | 0 | 0 | 0
CC(C)c1ccc2[nH]c(O)c(N=NC(=O)c3cccc(S(=O)(=O)Nc4ccc(Cl)cc4)c3)c2c1 | 0 | 13 | 0 | 0 | 0 | 0
COc1cc2c(-c3ccccc3)c(C)oc2cc1/C=N/NC(N)=S | 0 | 6.7 | 0 | 0 | 0 | 0
Cc1cc(C(C#N)c2ccccc2F)n2ncnc2n1 (centres undefined) | 0 | 0 | 0 | 55 | 0 | 0
CCN(C(=O)CCN1C(=O)c2ccccc2S1(=O)=O)c1ccccc1 | 0 | 5.7 | 0 | 0 | 0 | 0
COCCn1c(=S)[nH]c2cc(C(=O)N3CCN(Cc4ccc5c(c4)OCO5)CC3)ccc2c1=O | 0 | 0 | 0 | 0 | 0 | -
CCN(CC)S(=O)(=O)c1ccc(/C=C/C(=O)OCC(=O)N(C(C)C)C(C)C)cc1 | 0 | 0 | 0 | 0 | 0 | 0
CCCN(CCC)Cc1c(C(=O)N/N=C/c2ccc(C)o2)nnn1-c1nonc1N | 0 | 0 | 0 | 0 | 0 | 0
CC(/C=N/NC(=O)c1nnn(-c2nonc2N)c1CN(C)C)=C\c1ccco1 | 0 | 0 | 0 | 50 | 0 | 0
CCN(CC)S(=O)(=O)c1ccc(NC(=O)COC(=O)CCc2cc(OC)c(OC)c(OC)c2)cc1 | 0 | 0 | 0 | 0 | 0 | 0
O=C1CN(c2ccc(Cl)cc2)C(=O)CN1NC(=S)Nc1ccc(Cl)cc1 | 0 | 0 | 0 | 0 | 0 | 0
O=C(O)c1cccnc1SCC(=O)N1CCCCCC1 | 0 | 0 | 0 | 0 | 0 | 0
O=C(NC1CCCCCC1)C1CCN(S(=O)(=O)c2cnc[nH]2)CC1 | 0 | 0 | 0 | 0 | 0 | 0
CCOc1ccc(Nc2cc(C)nc3nc(C)nn23)cc1 | 0 | 5.2 | 0 | - | 0 | 0
CCOc1ccccc1OCCC(=O)N1CCN(S(=O)(=O)c2ccccc2[N+](=O)[O-])CC1 | 0 | 21 | 0 | 0 | 0 | -
O=C(CSc1ncccc1C(=O)O)NC1CCCCC1 | 0 | 5.5 | 0 | 0 | 0 | 0
COc1ccc(-c2nc(NC(=O)c3n[nH]c(=O)c4ccccc34)sc2C)cc1 | 0 | 6.7 | 0 | 0 | 0 | 0
CCn1c(SCC(=O)Nc2nccs2)nnc1C1CC1 | 0 | 0 | 0 | 0 | 0 | 0
CSC(=Nc1cccc(C)c1)NC#N | 0 | 0 | 0 | 0 | 0 | 0
COc1ccc2c(c1OC)c(=O)n1c3ccc(OC(C)C(=O)NCCN4CCOCC4)cc3c3ccnc2c31 (centres undefined) | 0 | 0 | 0 | 0 | 0 | 0
O=C(CSc1nnc(CNC(=O)c2ccccc2F)o1)NC1CCCC1 | 0 | 0 | 0 | 0 | 0 | -

Screening data as filed in PubChem.
